Results on 1 molecule are retold here after ChEMBL document CHEMBL2424614, “A novel p-terphenyl derivative inducing cell-cycle arrest and apoptosis in MDA-MB-435 cells through topoisomerase inhibition” (Eur J Med Chem, 2013).

Each structure is given as a SMILES string. Active and inactive are the calls of the source. The calls are words filed in the database; no cut-off is given here.

Test [1] deals with MDA-MB-435. Briefly: Induction of apoptosis in human MDA-MB-435 cells assessed as early apoptotic cells at 1 uM after 24 hrs by annexin-V FITC/propidium iodide staining-based flow cytometry (reference value: 0.61 +/- 0.24%). It counts as functional. The gist of the method:
(§1)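 MDA-MB-435 cells treated 24 h, stained with annexin V-FITC/PI per kit instructions, analysed by flow cytometry. Quadrant statistics: lower right taken as apoptotic, upper right as necrotic or post-apoptotic necrotic. Representative of three similar experiments.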
In general terms: A flow cytometer gives signals particle by particle.

Test [2] relates to MDA-MB-435. The test can be described thus: Induction of apoptosis in human MDA-MB-435 cells assessed as viable cells at 1 uM after 24 hrs by annexin-V FITC/propidium iodide staining-based flow cytometry (reference value: 98.62 +/- 0.25%). It counts as functional. To be noted: MDA-MB-435, 24 h, read-out: Activity. The gist of the method: as §1
The test system of test [3] is MDA-MB-435. Briefly: Induction of apoptosis in human MDA-MB-435 cells assessed as dead cells at 0.5 uM after 24 hrs by annexin-V FITC/propidium iodide staining-based flow cytometry (reference value: 0.61 +/- 0.24%). In kind it is functional.
For test [4], the system named is MDA-MB-435. Briefly: Induction of apoptosis in human MDA-MB-435 cells assessed as late apoptotic cells at 0.5 uM after 24 hrs by annexin-V FITC/propidium iodide staining-based flow cytometry (reference value: 0.34 +/- 0.08%). It counts as functional. In outline:
as §1

Test [5] concerns MDA-MB-435. The test can be described thus: Induction of apoptosis in human MDA-MB-435 cells assessed as early apoptotic cells at 0.5 uM after 24 hrs by annexin-V FITC/propidium iodide staining-based flow cytometry (reference value: 0.61 +/- 0.24%). It counts as functional. In outline: as §1
For test [6], the system named is MDA-MB-435. The test can be described thus: Induction of apoptosis in human MDA-MB-435 cells assessed as upregulation of Bax protein expression at 0.25 to 1 uM after 12 hrs by Western blotting analysis. It counts as functional, cell-based. In outline:
(§2)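 Treated MDA-MB-435 cells lysed in ice-cold Tris-HCl pH 7.4 buffer with Triton, phosphatase and protease inhibitors. Lysates clarified, boiled in SDS loading buffer, run on 8-12% SDS-PAGE and blotted. Membranes blocked in 5% skim milk, probed with primary antibodies, then peroxidase secondaries with ECL detection. β-actin as loading control.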

The test system of test [7] is MDA-MB-435. The test can be described thus: Cell cycle arrest in human MDA-MB-435 cells assessed as increase in cyclin B1 expression at 0.25 to 1 uM after 12 to 24 hrs by Western blotting analysis. It counts as functional, cell-based. In outline:
as §2

Test [8] deals with MDA-MB-435. Briefly: Cell cycle arrest in human MDA-MB-435 cells assessed as accumulation at sub-G1 phase at 0.25 to 1 uM by propidium iodide staining-based flow cytometry. The settings on record: TDE = time-dependent effect, in the assay text read “G2/M phase” for “sub-G1 phase”. It counts as functional. The gist of the method: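 PI-stained DNA content of treated MDA-MB-435 cells read by flow cytometry. Sub-G1 population taken as apoptotic cellular fragments; three independent experiments.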

Test [9] relates to MDA-MB-435. The test can be described thus: Cell cycle arrest in human MDA-MB-435 cells assessed as accumulation at G2/M phase at 1 uM after 24 hrs by propidium iodide staining-based flow cytometry (reference value: 14.05%). In kind it is functional.
The test system of test [10] is MDA-MB-435. Briefly: Cell cycle arrest in human MDA-MB-435 cells assessed as accumulation at S phase at 0.5 uM after 24 hrs by propidium iodide staining-based flow cytometry (reference value: 57.11%). It counts as functional.
Test [11] has as its system A549. Briefly: Cytotoxicity against human A549 cells assessed as growth inhibition after 72 hrs by MTT assay. It counts as functional, cell-based. The gist of the method:
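MTT assay: cells treated in triplicate with a range of concentrations for 72 h at 37 °C, 5% CO2. Medium replaced, MTT (5 mg/mL) added for 4 h, then SDS/isobutanol/HCl solubiliser overnight. Absorbance read at 590 nm. Inhibition calculated against control and blank wells; IC50 is concentration giving 50% growth inhibition; three independent experiments.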
Background: Tetrazolium dyes change colour on reduction, which living cells bring about.

Test [12] has as its target DNA topoisomerase 2-alpha (Homo sapiens) (UniProt P11388). The test can be described thus: Inhibition of recombinant human DNA topoisomerase 2-alpha assessed as supression of kDNA decatenation at 100 uM after 30 mins by agarose gel electrophoresis. In outline:
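ATP-dependent decatenation assay: 0.20 µg kDNA with 2 units Topo IIα at 37 °C for 30 min, 20 µL. Buffer: 50 mM Tris pH 8.0, KCl, 10 mM MgCl₂, 0.5 mM ATP, 0.5 mM DTT, 30 µg/mL BSA. Stopped with 10% SDS. Agarose gel scored for kDNA versus released minicircles.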

The species named for test [13] is Bos taurus. The test can be described thus: Inhibition of calf thymus DNA topoisomerase 1-mediated relaxation of supercoiled pBR322 DNA at 100 uM after 30 mins by Agarose gel electrophoresis. In outline: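 Relaxation assay with 0.5 µg supercoiled pBR322 and 1 unit calf thymus Topo I, 20 µL. Buffer: 10 mM Tris–HCl pH 7.9, 150 mM NaCl, 0.1% BSA, 1 mM spermidine, 5% glycerol. Incubated 37 °C for 30 min; stopped with sarcosyl stop solution. 1% agarose gel, 5 V/cm, 2 h, TAE; ethidium bromide stain (0.5 µg/mL), UV. DMSO stocks. At least duplicate.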

The test system of test [14] is Calf thymus DNA. Briefly: Induction of DNA intercalation activity of calf thymus DNA topoisomerase 1 assessed as unwinding of pBR322 DNA up to 100 uM after 30 mins by Agarose gel electrophoresis. In kind it is nucleic-acid assay. To be noted: Bos taurus. In outline: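 Relaxed pBR322 made by treating supercoiled plasmid with excess Topo I (10 units), then proteinase K digestion at 37 °C, phenol-chloroform extraction and ethanol precipitation. Incubated with compound 30 min at 37 °C, run on 1% agarose gel at 5 V/cm for 2 h in TAE, stained with 0.5 µg/mL ethidium bromide, viewed under UV.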

Test [15] is filed under the species Bos taurus. Briefly: Induction of calf thymus DNA topoisomerase 1 poisoning activity using pBR322 as substrate assessed as appearance of nicked open circular DNA at 100 uM after 30 mins by Agarose gel electrophoresis. In outline: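 Calf thymus Topo I (1 unit) with 0.5 µg pBR322 in relaxation buffer (10 mM Tris-HCl pH 7.9, 150 mM NaCl, 0.1% BSA, 1 mM spermidine, 5% glycerol), 37 °C for 30 min. Stopped with 10% SDS, digested with proteinase K (50 µg/mL) 20 min, run on ethidium bromide-containing 1% agarose gel, 5 V/cm, 2 h. Nicked open circular and linear DNA positions scored; at least duplicate.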

The test system of test [16] is MDA-MB-435. The test can be described thus: Induction of apoptosis in human MDA-MB-435 cells at 0.25 to 1 uM after 24 hrs by annexin-V FITC/propidium iodide staining-based flow cytometry in presence of N-acetylcysteine. In kind it is functional, cell-based.
Test [17] relates to MDA-MB-435. Briefly: Cell cycle arrest in human MDA-MB-435 cells at 0.25 to 1 uM after 24 hrs by propidium iodide staining-based flow cytometry in presence of N-acetylcysteine. In kind it is functional.
Test [18] relates to MDA-MB-435. The test can be described thus: Induction of human apoptosis in MDA-MB-435 cells assessed as upregulation of Bak protein expression at 0.25 to 1 uM after 12 hrs by Western blotting analysis. In kind it is functional, cell-based. The gist of the method: as §2
(A western blot detects proteins with antibodies after separation by electrophoresis.)

Test [19] has as its system MDA-MB-435. The test can be described thus: Induction of apoptosis in human MDA-MB-435 cells assessed as increase in cleaved-caspase 3 expression after 12 to 24 hrs by Western blotting analysis. It counts as functional, cell-based. The gist of the method:
as §2

The subject of test [20] is MDA-MB-435. The test can be described thus: Induction of apoptosis in human MDA-MB-435 cells assessed as late apoptotic cells at 2 uM after 24 hrs by annexin-V FITC/propidium iodide staining-based flow cytometry (reference value: 0.34 +/- 0.08%). In kind it is functional. In outline: as §1
Test [21] has as its system MDA-MB-435. The test can be described thus: Induction of apoptosis in human MDA-MB-435 cells assessed as dead cells at 1 uM after 24 hrs by annexin-V FITC/propidium iodide staining-based flow cytometry (reference value: 0.61 +/- 0.24%). It counts as functional.

DNA topoisomerase 2-alpha (Homo sapiens), sequence (P11388 whole entry): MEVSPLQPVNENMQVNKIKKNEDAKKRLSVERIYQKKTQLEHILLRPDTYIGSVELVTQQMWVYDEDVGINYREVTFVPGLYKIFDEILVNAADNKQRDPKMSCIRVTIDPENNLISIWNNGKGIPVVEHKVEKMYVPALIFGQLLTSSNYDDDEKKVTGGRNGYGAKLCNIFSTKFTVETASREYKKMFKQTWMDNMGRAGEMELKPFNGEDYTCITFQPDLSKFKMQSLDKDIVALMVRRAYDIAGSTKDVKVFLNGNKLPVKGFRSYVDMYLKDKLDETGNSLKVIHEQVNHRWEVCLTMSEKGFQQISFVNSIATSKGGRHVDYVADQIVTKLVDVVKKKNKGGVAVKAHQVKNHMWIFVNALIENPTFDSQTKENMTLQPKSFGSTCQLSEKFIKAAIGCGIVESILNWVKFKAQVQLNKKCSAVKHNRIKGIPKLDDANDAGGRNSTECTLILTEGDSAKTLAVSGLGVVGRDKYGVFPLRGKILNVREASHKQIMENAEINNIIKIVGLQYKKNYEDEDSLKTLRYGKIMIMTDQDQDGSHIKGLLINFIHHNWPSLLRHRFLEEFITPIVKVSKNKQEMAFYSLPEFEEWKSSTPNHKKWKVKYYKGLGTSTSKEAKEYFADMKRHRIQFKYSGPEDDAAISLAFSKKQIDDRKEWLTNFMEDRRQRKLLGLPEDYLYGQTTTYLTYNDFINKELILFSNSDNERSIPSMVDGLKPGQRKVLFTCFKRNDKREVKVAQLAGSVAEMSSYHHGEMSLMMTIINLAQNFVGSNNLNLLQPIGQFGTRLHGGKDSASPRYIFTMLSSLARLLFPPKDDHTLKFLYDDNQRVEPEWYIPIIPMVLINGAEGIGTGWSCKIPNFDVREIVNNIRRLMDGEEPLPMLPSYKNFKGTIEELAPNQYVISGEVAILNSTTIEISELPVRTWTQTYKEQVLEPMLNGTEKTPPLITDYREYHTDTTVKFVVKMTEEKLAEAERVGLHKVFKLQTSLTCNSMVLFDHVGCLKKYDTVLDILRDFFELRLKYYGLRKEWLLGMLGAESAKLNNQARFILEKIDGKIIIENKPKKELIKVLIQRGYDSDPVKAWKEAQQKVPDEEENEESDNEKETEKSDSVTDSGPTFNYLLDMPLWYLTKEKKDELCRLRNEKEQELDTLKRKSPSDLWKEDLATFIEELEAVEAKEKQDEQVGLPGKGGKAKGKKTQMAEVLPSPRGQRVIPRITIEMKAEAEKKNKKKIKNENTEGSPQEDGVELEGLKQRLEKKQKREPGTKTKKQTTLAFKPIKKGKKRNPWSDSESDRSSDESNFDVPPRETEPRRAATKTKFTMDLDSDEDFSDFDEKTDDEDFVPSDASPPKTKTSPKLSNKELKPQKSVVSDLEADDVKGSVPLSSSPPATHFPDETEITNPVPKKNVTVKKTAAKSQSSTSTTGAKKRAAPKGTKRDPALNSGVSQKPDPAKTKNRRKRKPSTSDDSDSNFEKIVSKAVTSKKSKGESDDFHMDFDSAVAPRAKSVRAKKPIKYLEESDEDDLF

As to `Oc1ccc(-c2ccc(-c3ccc(O)c(O)c3)cc2)cc1`, the Activity in test [1] is 13.33%; in [3], 1.27%; in test [4] it was 7.79%; in test [5], 8.01%; in [8], “tde”; in [9] it was 54.51%. In addition, the Activity in [10] is 26.38%; in test [19], “Dose-dependent effect”; in test [20] it was 14.35%; in test [21] it was 1.03%. In [2], the viability at 1 µM came to 76.3%. Moreover, the outcome in test [6], in test [7], in [16], in [17] and in test [18] was Active. The “growth inhibition (GI)” value in test [11] was “Active”. In addition, the inhibition entry in [12] and in [13] was “Active” throughout. For the same molecule, the outcome in test [14] and in [15] was inactive.
